Here are results for ten compounds from paper PMC3846926 (Neuropharmacology, 2010).

In experiment [1] the test system is ASIC currents in cultured hippocampal neurons. Description: ASIC currents in primary cultured hippocampal neurons, whole-cell voltage clamp. It is filed as cell-based, mouse. Particulars: for Inhibition (potency), grade in words: diarylamidines of Table 1, cultured hippocampal neurons; for effect on rates of desensitization of ASIC currents: sub-maximal concentrations.

Experiment [2] relates to ENaC channels expressed in oocytes. As to the kind of experiment: ENaC current in Xenopus oocytes, two-electrode voltage clamp. Format: cell-based. The conditions noted are these: 100 µM; for effect on ENaC activities: oocytes; for relative current of ENaC with compound: relative to control without diarylamidine, holding -70 mV. In a few lines: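 Defolliculated (collagenase, 60–120 min) stage V–VI Xenopus laevis oocytes were injected with 1 ng ENaC α/β/γ cRNA and kept 3 days at 19 °C in low-Na+ ringer. Two-electrode voltage clamp at −70 mV, 22–26 °C, in ringer pH 7.4. Amiloride superfusion was replaced by amiloride-free solution, then test compound (100 µM) was applied without amiloride. Amiloride-sensitive current recorded at 1 kHz.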

Another experiment deals with T1, ASIC1a (Rattus norvegicus, UniProt P55926).
T1 sequence (P55926 1-526): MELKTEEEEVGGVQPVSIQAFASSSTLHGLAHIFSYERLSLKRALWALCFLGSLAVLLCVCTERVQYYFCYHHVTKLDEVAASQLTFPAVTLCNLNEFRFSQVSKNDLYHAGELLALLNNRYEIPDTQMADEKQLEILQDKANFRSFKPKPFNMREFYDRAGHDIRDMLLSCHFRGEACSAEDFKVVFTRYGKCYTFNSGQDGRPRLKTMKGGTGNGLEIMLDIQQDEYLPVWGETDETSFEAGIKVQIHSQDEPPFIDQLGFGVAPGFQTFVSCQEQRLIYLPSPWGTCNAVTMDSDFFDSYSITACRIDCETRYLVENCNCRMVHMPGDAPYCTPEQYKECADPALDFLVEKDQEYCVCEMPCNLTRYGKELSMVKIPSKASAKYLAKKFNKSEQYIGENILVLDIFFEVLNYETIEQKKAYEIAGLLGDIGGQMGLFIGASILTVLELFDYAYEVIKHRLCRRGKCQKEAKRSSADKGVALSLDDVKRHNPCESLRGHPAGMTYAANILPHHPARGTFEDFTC
Description: ASIC1a currents in oocytes. It is filed as cell-based. Particulars: 100 µM.

For a further experiment, the system named is ASIC current. The conditions noted are these: Wu et al., 2004, cited from earlier work.
For a further experiment, the system named is ENaC. Particulars: read-out: IC50 on ENaC; very weak inhibition; ref Ugawa et al., 2007; cited from earlier work.
A further experiment has as its target T2, homomeric ASIC1a (Rattus norvegicus, UniProt P55926).
T2 sequence (P55926 1-526): T1 sequence (P55926 1-526)
As to the kind of experiment: ASIC1a current in transfected CHO cells, patch clamp. Format: cell-based. In a few lines: (§1)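 CHO cells in F12 with 10% fetal bovine serum, cotransfected at ~50% confluence with the individual ASIC subunit cDNA (1.8 µg) plus GFP DNA (0.2 µg) per dish. GFP-positive cells whole-cell patch-clamped 48–72 h after plating, held at −60 mV. Activating pH: 6.0 (ASIC1a, 1b), 5.0 (ASIC2a), 6.5 (ASIC3). Test compound perfused 2 min. Currents normalized to control; IC50 from logistic fit; mean ± S.E.M.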

The target of the next experiment is T3, homomeric ASIC1b (Rattus norvegicus, UniProt P55926).
T3 sequence (P55926 1-559 isoform P55926-3): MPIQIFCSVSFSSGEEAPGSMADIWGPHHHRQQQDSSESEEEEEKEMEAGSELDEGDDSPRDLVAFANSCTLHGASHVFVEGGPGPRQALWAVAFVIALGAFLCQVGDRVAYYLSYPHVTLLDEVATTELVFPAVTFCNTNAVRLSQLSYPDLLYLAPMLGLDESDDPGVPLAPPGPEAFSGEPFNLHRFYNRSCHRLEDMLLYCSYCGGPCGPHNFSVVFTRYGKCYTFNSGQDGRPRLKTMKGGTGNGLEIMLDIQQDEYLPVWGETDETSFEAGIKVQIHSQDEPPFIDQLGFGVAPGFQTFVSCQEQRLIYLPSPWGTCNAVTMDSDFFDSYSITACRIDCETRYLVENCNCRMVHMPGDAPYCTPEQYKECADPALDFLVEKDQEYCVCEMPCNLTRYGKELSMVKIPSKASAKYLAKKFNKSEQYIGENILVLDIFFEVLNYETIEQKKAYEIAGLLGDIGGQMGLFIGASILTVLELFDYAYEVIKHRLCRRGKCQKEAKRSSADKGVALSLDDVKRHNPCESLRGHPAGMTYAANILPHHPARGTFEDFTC
As to the kind of experiment: ASIC1b current in transfected CHO cells, patch clamp. Format: cell-based. Particulars: pH 6, read-out: inhibition of ASIC1b current. In a few lines: as §1
A general note: The patch-clamp technique gives a direct electrical read-out from membranes.

Another experiment has as its target T4, homomeric ASIC2a (Rattus norvegicus, UniProt Q62962).
T4 sequence (Q62962 1-512): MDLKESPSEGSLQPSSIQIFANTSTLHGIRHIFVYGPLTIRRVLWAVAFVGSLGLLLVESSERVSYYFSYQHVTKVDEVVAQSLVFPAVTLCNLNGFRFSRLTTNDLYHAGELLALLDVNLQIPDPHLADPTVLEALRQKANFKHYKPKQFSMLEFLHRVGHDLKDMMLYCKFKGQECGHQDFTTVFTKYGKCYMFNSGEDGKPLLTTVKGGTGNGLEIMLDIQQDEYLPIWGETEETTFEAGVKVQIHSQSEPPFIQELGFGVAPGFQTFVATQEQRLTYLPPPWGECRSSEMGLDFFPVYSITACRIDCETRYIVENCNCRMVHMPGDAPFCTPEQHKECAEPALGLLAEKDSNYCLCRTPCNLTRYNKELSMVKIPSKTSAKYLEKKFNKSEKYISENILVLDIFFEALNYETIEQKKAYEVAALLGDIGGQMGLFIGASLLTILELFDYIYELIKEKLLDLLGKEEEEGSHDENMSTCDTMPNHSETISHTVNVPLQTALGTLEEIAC
As to the kind of experiment: ASIC2a current in transfected CHO cells, patch clamp. Format: cell-based. The conditions noted are these: pH 5, read-out: inhibition of ASIC2a current. In a few lines:
as §1

The target in the next experiment is T5, homomeric ASIC3 (Rattus norvegicus, UniProt O35240).
T5 sequence (O35240 1-533): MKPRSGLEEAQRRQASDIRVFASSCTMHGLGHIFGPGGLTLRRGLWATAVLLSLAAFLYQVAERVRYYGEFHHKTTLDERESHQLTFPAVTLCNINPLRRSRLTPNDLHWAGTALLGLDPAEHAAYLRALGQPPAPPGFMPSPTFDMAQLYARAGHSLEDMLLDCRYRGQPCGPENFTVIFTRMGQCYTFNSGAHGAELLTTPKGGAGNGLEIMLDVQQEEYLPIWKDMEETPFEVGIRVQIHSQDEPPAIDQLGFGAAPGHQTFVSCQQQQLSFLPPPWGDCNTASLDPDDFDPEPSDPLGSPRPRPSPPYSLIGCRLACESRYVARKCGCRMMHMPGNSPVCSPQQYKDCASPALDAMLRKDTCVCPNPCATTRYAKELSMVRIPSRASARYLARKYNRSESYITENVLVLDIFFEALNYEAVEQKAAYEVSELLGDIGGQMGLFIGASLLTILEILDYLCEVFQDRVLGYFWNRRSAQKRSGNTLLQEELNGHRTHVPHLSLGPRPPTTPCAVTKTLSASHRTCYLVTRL
Description: ASIC3 current in transfected CHO cells, patch clamp. Particulars: pH 6.5, read-out: inhibition of ASIC3 current. Format: cell-based. The procedure, abridged: as §1

Experiment [3] deals with cultured hippocampal neurons. Format: cell-based, mouse. Particulars: 10 µM, current clamp.
Where [4] appears, read: 200 µM, cultured hippocampal neurons.

Entries after “also recorded” stand apart in the source; their conditions may differ.

Consider `N=C(N)c1ccc(-c2cc3ccc(C(=N)N)cc3[nH]2)cc1` [DAPI, 4′,6-diamidino-2-phenylindole], for which, in experiment [1], the “Inhibition (potency), grade in words” value is “Strong inhibition” and the “effect on rates of desensitization of ASIC currents” value (“effect on rates” for short) is recorded as “did not have marked effects”. In experiment [2], the “effect on ENaC activities” value is recorded as “did not inhibit; also recorded: ineffective” and the “relative current of ENaC with compound” value is listed as 0.98 ± 0.04. On ASIC1a, the “block of ASIC1a currents in oocytes” value is “almost completely”.

In the case of `CC1(C)[C@@H](OC(=O)CCC(=O)O)CC[C@]2(C)[C@H]3C(=O)C=C4[C@@H]5C[C@@](C)(C(=O)O)CC[C@]5(C)CC[C@@]4(C)[C@]3(C)CC[C@@H]12` [Carbenoxolone], in [1] (setting [4]), the “effect on ASIC currents” value is listed as “failed to inhibit; also recorded: did not inhibit”.

`Cc1ccc(C(=O)Nc2ccc(S(=O)(=O)O)c3cc(S(=O)(=O)O)cc(S(=O)(=O)O)c23)cc1NC(=O)c1cccc(NC(=O)Nc2cccc(C(=O)Nc3cc(C(=O)Nc4ccc(S(=O)(=O)O)c5cc(S(=O)(=O)O)cc(S(=O)(=O)O)c45)ccc3C)c2)c1` [suramin]: the “effect on ASIC currents” value in [1] (500 µM, cultured hippocampal neurons) is on record as “failed to inhibit”.

Consider `N=C(N)NC(=O)c1nc(Cl)c(N)nc1N` [Amiloride], for which the “effect on desensitization of ASIC current” value in experiment [1] (amiloride 80 µM co-applied with pH 5.8) is reported as “did not accelerate; also recorded: little effect”. Moreover, the “desensitization time constant of ASIC currents” value in experiment [1] (amiloride 80 µM co-applied with pH 5.8, control 0.83 ± 0.15 s) was 0.72 ± 0.14 s. Moreover, in the experiment on ASIC current (read-out: IC50 on ASIC current, ref Waldmann et al., 1997), the IC50 – broadly, the concentration at which inhibition is half-maximal – was 10 to 20 µM. In addition, the “concentration required to completely block the neuronal ASIC currents” value with ASIC current (ref Baron et al., 2002) is 200 to 500 µM.

In the case of `N=C(N)c1ccc2cc(OC(=O)c3ccc(N=C(N)N)cc3)ccc2c1` [Nafamostat], in the experiment on ENaC, the IC50 was roughly 1000 µM.

As for `N=C(N)c1ccc(/N=N/Nc2ccc(C(=N)N)cc2)cc1` [Diminazene], the “desensitization time constant of ASIC currents” value is 0.4 ± 0.1 s in [1] (1 µM by perfusion, control 1.7 ± 0.2 s) and 0.4 ± 0.1 s in experiment [1] (diminazene 3 µM co-applied with pH 5.8, control 1.6 ± 0.3 s). Further, the “Inhibition (potency), grade in words” value in [1] was “Strong inhibition”. For the same compound, the “effect on ENaC activities” value in [2] is recorded as “did not inhibit; also recorded: ineffective”. In addition, the “relative current of ENaC with compound” value in experiment [2] is reported as 1.11 ± 0.05. The “block of ASIC1a currents in oocytes” value on ASIC1a is reported as “almost completely”. The IC50 against homomeric ASIC1a is roughly 3 µM. The inhibition (as a rule, how much of the control response was suppressed) at 3 µM on homomeric ASIC1a (CHO, pH 6, read-out: inhibition of ASIC1a current) was determined as 39 ± 3.8%; at homomeric ASIC1b it was 92 ± 0.5%; on homomeric ASIC2a, 51 ± 6.1%; at homomeric ASIC3 it was 74 ± 0.6%. Besides, in experiment [3], the “effect on low pH-induced depolarization and excitation” value is recorded as “dramatically attenuated; also recorded: markedly attenuated”.

Consider `Cn1cc(NC(=O)c2cc(NC(=O)CN=C(N)N)cn2C)cc1C(=O)NCCC(=N)N` [Netropsin], for which the “effect on ASIC currents” value in experiment [1] (100 µM, cultured hippocampal neurons) was “did not inhibit”; in experiment [1] (concentration not given) it was “without effect; also recorded: failed to inhibit”.

Consider `N=C(N)c1ccc(/C=C/c2ccc(C(=N)N)cc2O)cc1` [Hydroxystilbamidine], for which, in experiment [1], the IC50 was determined as 1.5 µM; the “Inhibition (potency), grade in words” value was “Strong inhibition”; the “effect on rates” value is reported as “did not have marked effects”. Moreover, in experiment [2] (listed as HSB), the “effect on ENaC activities” value was “did not inhibit”. For the same compound, the “relative current of ENaC with compound” value in experiment [2] is on record as 1.02 ± 0.04.

Regarding `N=C(N)c1ccc(OCCCCCOc2ccc(C(=N)N)cc2)cc1` [Pentamidine], in [1], the “Inhibition (potency), grade in words” value is given as “Inhibition” and the “effect on rates” value is recorded as “did not have marked effects”. For the same compound, in experiment [2], the “effect on ENaC activities” value is reported as “did not inhibit; also recorded: ineffective” and the “relative current of ENaC with compound” value worked out at 1.02 ± 0.03. Further, the “block of ASIC1a currents in oocytes” value at ASIC1a is recorded as 77%.

`O=C(Nc1cccc(C2=NCCN2)c1)Nc1cccc(C2=NCCN2)c1` [Imidocarb]: the “inhibition of ASIC currents” value in experiment [1] (setting [4]) was “Inhibit 42 ± 7% at 200 µM”.
